# Test results from ChEMBL document CHEMBL5154735, “Interaction of A3 adenosine receptor ligands with the human multidrug transporter ABCG2” (Eur J Med Chem, 2022).
# Experiments:
# [1] = biological target: T1, ABCG2 (Homo sapiens, UniProt Q9UNQ0); experiment: Activation of human ABCG2-mediated ATPase activity preincubated for 2 mins followed by ATP addition at 2.5 M and measured after 20 mins by colorimetric assay relative to control; design: dose or concentration left out as unconfirmed; conditions: read-out: Activity
# T1 sequence (Q9UNQ0 whole entry): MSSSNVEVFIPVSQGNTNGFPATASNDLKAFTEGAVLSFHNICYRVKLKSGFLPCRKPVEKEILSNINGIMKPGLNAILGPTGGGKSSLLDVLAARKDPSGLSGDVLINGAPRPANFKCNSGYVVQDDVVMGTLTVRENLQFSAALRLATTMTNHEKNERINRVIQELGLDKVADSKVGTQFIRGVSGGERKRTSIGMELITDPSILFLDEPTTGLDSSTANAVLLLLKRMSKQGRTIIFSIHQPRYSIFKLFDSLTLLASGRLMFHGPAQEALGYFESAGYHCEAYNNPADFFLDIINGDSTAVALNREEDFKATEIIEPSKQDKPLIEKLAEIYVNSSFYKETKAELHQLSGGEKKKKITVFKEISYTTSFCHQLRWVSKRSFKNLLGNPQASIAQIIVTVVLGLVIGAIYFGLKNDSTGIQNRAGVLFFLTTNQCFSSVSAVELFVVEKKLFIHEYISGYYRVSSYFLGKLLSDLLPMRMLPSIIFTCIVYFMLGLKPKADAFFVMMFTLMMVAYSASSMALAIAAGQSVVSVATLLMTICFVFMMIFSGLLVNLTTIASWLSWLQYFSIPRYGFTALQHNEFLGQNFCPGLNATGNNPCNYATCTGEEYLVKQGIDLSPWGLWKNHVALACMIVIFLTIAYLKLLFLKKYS
# Method in brief: (§1)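 Total membrane vesicles from High-Five insect cells expressing human ABCG2 (hypotonic lysis, differential centrifugation), 10 μg protein/tube, in MES-Tris pH 6.8 buffer with KCl, MgCl2, NaN3, EGTA, ouabain, DTT. Compound in DMSO added ± sodium orthovanadate (0.3 mM), DMSO control. Preincubated 2 min at 37°C, then 5 mM ATP, 20 min. SDS stop, Pi measured colorimetrically. Three independent experiments in duplicate, mean ± SE.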
# [2] = biological target: T1, ABCG2; experiment: Activation of human ABCG2-mediated ATPase activity preincubated for 2 mins followed by ATP addition at 10 M and measured after 20 mins by colorimetric assay relative to control; design: dose or concentration left out as unconfirmed; conditions: read-out: Activity; method in brief: as §1
# [3] = biological target: T1, ABCG2; experiment: Effect on human ABCG2 transporter preincubated for 2 mins followed by ATP addition assessed as basal ATPase activity at 2.5 uM and measured after 20 mins by colorimetric assay relative to control; conditions: read-out: Activity; method in brief: as §1
# [4] = biological target: T1, ABCG2; experiment: Activation of human ABCG2-mediated ATPase activity preincubated for 2 mins followed by ATP addition at 10 uM and measured after 20 mins by colorimetric assay relative to control; conditions: read-out: Activity; method in brief: as §1
# [5] = biological target: T1, ABCG2; experiment: Activation of human ABCG2-mediated ATPase activity preincubated for 2 mins followed by ATP addition at 100 nM and measured after 20 mins by colorimetric assay relative to control; conditions: read-out: Activity; method in brief: as §1
# [6] = biological target: T2, Adenosine receptor A3 (Homo sapiens, UniProt P0DMS8); experiment: Binding affinity towards human adenosine A3 receptor
# T2 sequence (P0DMS8 whole entry): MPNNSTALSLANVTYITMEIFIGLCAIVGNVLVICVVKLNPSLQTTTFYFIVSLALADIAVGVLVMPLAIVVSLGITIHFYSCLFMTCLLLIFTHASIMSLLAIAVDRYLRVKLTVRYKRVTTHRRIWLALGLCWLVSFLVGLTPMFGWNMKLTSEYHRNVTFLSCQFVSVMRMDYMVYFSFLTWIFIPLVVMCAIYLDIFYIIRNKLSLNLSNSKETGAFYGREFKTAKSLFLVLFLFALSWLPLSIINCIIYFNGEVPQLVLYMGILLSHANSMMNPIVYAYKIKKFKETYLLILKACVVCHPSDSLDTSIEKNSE
# [7] = biological target: T1, ABCG2; experiment: Inhibition of human ABCG2-mediated ATPase activity preincubated for 2 mins followed by ATP addition at 2.5 uM and measured after 20 mins by colorimetric assay relative to control; method in brief: as §1
# [8] = biological target: T1, ABCG2; experiment: Inhibition of human ABCG2 in human R5 cells assessed as inhibition of mitoxantrone efflux at 10 uM measured by flow cytometric analysis relative to control; format: cell-based; conditions: probe mitoxantrone
# Method in brief: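 HEK293 cells transfected with full-length ABCG2 (R-5) or empty pcDNA vector, grown in MEM with 10% FBS and 2 mg/ml G418. Cells incubated in IMDM with 5% FBS, 5 μM mitoxantrone (final) ± compound, 37°C for 45 min. Washed in cold IMDM, resuspended in cold PBS with 1% BSA, read by flow cytometry.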
# [9] = biological target: T1, ABCG2; experiment: Inhibition of human ABCG2-mediated ATPase activity preincubated for 2 mins followed by ATP addition at 10 uM and measured after 20 mins by colorimetric assay relative to control; method in brief: as §1
# [10] = biological target: T3, Broad substrate specificity ATP-binding cassette transporter ABCG2 (Homo sapiens, UniProt Q9UNQ0); experiment: Inhibition of human ABCG2-mediated ATPase activity preincubated for 2 mins followed by ATP addition and measured after 20 mins by colorimetric assay; method in brief: as §1
# T3 sequence (Q9UNQ0 whole entry): T1 sequence (Q9UNQ0 whole entry)
# [11] = biological target: T3, Broad substrate specificity ATP-binding cassette transporter ABCG2; experiment: Activation of human ABCG2-mediated ATPase activity preincubated for 2 mins followed by ATP addition and measured after 20 mins by colorimetric assay; method in brief: as §1
# [12] = biological target: T1, ABCG2; experiment: Activation of human ABCG2-mediated ATPase activity preincubated for 2 mins followed by ATP addition at 2.5 uM and measured after 20 mins by colorimetric assay relative to control; conditions: read-out: Activity; method in brief: as §1
# [13] = biological target: T1, ABCG2; experiment: Effect on human ABCG2 transporter preincubated for 2 mins followed by ATP addition assessed as basal ATPase activity at 10 uM and measured after 20 mins by colorimetric assay relative to control; conditions: read-out: Activity; method in brief: as §1
smiles,measurement,setting,value
CCCNc1nc(C#Cc2ccc(Cl)s2)nc2c1ncn2[C@@H]1O[C@H](C(=O)NC)[C@@H](O)[C@H]1O,activity at 20 min,[1],124%
same,activity at 20 min,[2],122%
CNC(=O)[C@H]1O[C@@H](n2cnc3c(NC)nc(C#Cc4ccc(Cl)s4)nc32)[C@H](O)[C@@H]1O,activity at 20 min,[1],112%
same,activity at 20 min,[2],122%
"CNC(=O)C12CC1[C@@H](n1cnc3cnc(C#Cc4ccc(F)c(F)c4)nc31)[C@H](O)[C@@H]2O (single isomer, unassigned)","activity at 20 min, 2.5 µM",[3],≤ 30%
same,"activity at 20 min, 10 µM",[4],64.2%
Clc1ccc(C#CC2=NC3=NC=NC3C(NCCc3ccccc3)=N2)s1 (stereo not given),"activity at 20 min, 0.1 µM",[5],80.8%
same,Ki,[6],≥ 99 nM
"CNC(=O)C12CC1[C@@H](n1cnc3c(NCc4cccc(-n5cc(-c6ccc(F)c(F)c6)nn5)c4)nc(C#Cc4cc(F)c(F)c(F)c4)nc31)[C@H](O)[C@@H]2O (single isomer, unassigned)","inhibition at 20 min, 2.5 µM",[7],38.9%
same,inhibition at 10 µM,[8],105%
same,"inhibition at 20 min, 10 µM",[9],48.9%
same,IC50,[10],4010 nM
Fc1ccc(C#CC2=NC3=NC=NC3C(NCc3cccc(Cl)c3)=N2)cc1F (stereo not given),EC50,[11],50 nM
same,Ki,[6],≥ 99 nM
same,activity at 20 min,[1],165%
same,inhibition at 10 µM,[8],81.4%
same,activity at 20 min,[2],164%
"CNC(=O)C12CC1[C@@H](n1cnc3c(NCc4cccc(Cl)c4)nc(C#Cc4ccc(F)cc4)nc31)[C@H](O)[C@@H]2O (single isomer, unassigned)","activity at 20 min, 2.5 µM",[12],60.3%
same,"activity at 20 min, 10 µM",[4],49.3%
"CNC(=O)C12CC1[C@@H](n1cnc3c(NCc4cccc(-n5cc(-c6ccc(F)c(F)c6)nn5)c4)nc(C#Cc4ccc(C(F)(F)F)cc4)nc31)[C@H](O)[C@@H]2O (single isomer, unassigned)","activity at 20 min, 2.5 µM",[3],≤ 30%
same,"inhibition at 20 min, 10 µM",[9],44.5%
"CNC(=O)C12CC1[C@@H](n1cnc3c(N[C@H]4C[C@@H]4c4ccc(F)c(F)c4)nc(C#Cc4cccc(F)c4)nc31)[C@H](O)[C@@H]2O (single isomer, unassigned)",EC50,[11],14 nM
same,"activity at 20 min, 2.5 µM",[12],101%
same,inhibition at 10 µM,[8],97.2%
"CNC(=O)C12CC1[C@@H](n1cnc3c(C)nc(C#Cc4ccc(F)c(F)c4)nc31)[C@H](O)[C@@H]2O (single isomer, unassigned)","activity at 20 min, 2.5 µM",[12],49.6%
same,"activity at 20 min, 10 µM",[4],72.6%
same,Ki,[6],≥ 99 nM
"CNC(=O)C12CC1[C@@H](n1cnc3c(NCc4cccc(-n5cc(-c6ccc(F)c(F)c6)nn5)c4)nc(C#Cc4ccc(F)c(F)c4)nc31)[C@H](O)[C@@H]2O (single isomer, unassigned)","inhibition at 20 min, 2.5 µM",[7],43.5%
same,inhibition at 10 µM,[8],92.5%
same,IC50,[10],2570 nM
"CNC(=O)C12CC1[C@@H](n1cnc3c(NCc4cccc(Cl)c4)nc(C#Cc4cccc(Cl)c4)nc31)[C@H](O)[C@@H]2O (single isomer, unassigned)","activity at 20 min, 2.5 µM",[12],49.3%
same,"activity at 20 min, 10 µM",[13],≤ 30%
"O[C@@H]1[C@H](O)C2CC2[C@H]1n1cnc2c(NCc3cccc(Cl)c3)nc(C#Cc3ccc(F)c(F)c3)nc21 (single isomer, unassigned)",Ki,[6],≥ 99 nM
same,activity at 20 min,[1],75.2%
same,activity at 20 min,[2],54.1%
"CCOC(=O)C12CC1[C@@H](n1ccc3c(NCCCc4ccc(OC)c(O)c4)nc(C#Cc4ccccc4)nc31)[C@H](O)[C@@H]2O (single isomer, unassigned)","activity at 20 min, 0.1 µM",[5],55.9%
same,Ki,[6],≥ 99 nM
"CNC(=O)C1O[C@@H](n2cnc3c(NCc4cccc(I)c4)ncnc32)[C@H](O)[C@@H]1O (single isomer, unassigned)",EC50,[11],70 nM
same,activity at 20 min,[1],66.2%
same,activity at 20 min,[2],98.2%
